{"data": "Assay results collected from several papers", "note": "Protocols differ between the studies behind these lines."}
{"SMILES": "Clc1ccc(-c2cc(CNc3cccc4cccnc34)on2)c(Cl)c1", "cell line": "CAPAN-1", "effect on": "cell growth or viability", "technique": "MTS", "time": "72 h", "IC50": "14.9 µM"}
{"SMILES": "CC1(P2(=O)CCCCC2)CCCCC1", "cell line": "SW-620", "effect on": "cell growth or viability", "technique": "MTT", "time": "72 h", "IC50": "> 100 µM"}
{"SMILES": "Cc1[nH]c2ccccc2c1CCNCc1ccc(/C=C/C(=O)NO)cc1", "cell line": "MP46", "effect on": "cell growth or viability", "technique": "ATP luminescence", "time": "72 h", "IC50": "0.0277 µM"}
{"SMILES": "Nc1ccccc1NC(=O)c1ccc(Cn2cnc3c(Nc4ccc(Cl)cc4)ncnc32)cc1", "cell line": "THP-1", "effect on": "cell growth or viability", "technique": "MTT", "time": "72 h", "IC50": "0.48 µM"}
{"SMILES": "Cc1noc(C)c1-c1cc(C(O)(c2ccccn2)c2ccccn2)c2nc(C3CC3)[nH]c2c1", "cell line": "MP46", "effect on": "cell growth or viability", "technique": "ATP luminescence", "time": "72 h", "IC50": "0.0712 µM"}
{"SMILES": "COC(=O)Nc1nc2ccc(C(=O)c3cccs3)cc2[nH]1", "cell line": "HepaRG", "effect on": "reactive oxygen species", "action": "inhibitor", "time": "16 h", "IC50": "9.61 µM"}
{"SMILES": "O=c1cc(OCc2cc(-c3ccc(C(F)(F)F)cc3)no2)c2ccccc2o1", "cell line": "CAPAN-1", "effect on": "cell growth or viability", "technique": "MTS", "time": "72 h", "IC50": "> 100 µM"}
{"SMILES": "CCNC(=O)c1cc2c(-c3cc(C(C)(C)O)ccc3Oc3c(C)cc(F)cc3C)cn(C)c(=O)c2[nH]1", "cell line": "MP46", "effect on": "cell growth or viability", "technique": "ATP luminescence", "time": "72 h", "IC50": "56600 µM"}
{"SMILES": "O=C(CSc1nc2ccccc2s1)N/N=C/c1ccc(OCC(=O)Nc2cccc(Cl)c2)cc1", "cell line": "CAPAN-1", "effect on": "cell growth or viability", "technique": "MTS", "time": "72 h", "IC50": "18.2 µM"}
{"SMILES": "COc1cc([C@@H]2c3cc4c(cc3[C@H](O)[C@H]3COC(=O)[C@H]23)OCO4)cc(OC)c1OC", "cell line": "MP46", "effect on": "cell growth or viability", "technique": "ATP luminescence", "time": "72 h", "IC50": "0.00656 µM"}
{"SMILES": "c1ccc(Oc2ccc(Nc3c4c(nc5ccccc35)CCC4)cc2)cc1", "cell line": "THP-1", "effect on": "cell growth or viability", "time": "72 h", "IC50": "18.3 µM"}
{"SMILES": "N#Cc1ccc(-c2cc(COc3cc(C(F)(F)F)nc4ccccc34)on2)cc1", "cell line": "CAPAN-1", "effect on": "cell growth or viability", "technique": "MTS", "time": "72 h", "IC50": "22.5 µM"}
{"SMILES": "Nc1ccccc1NC(=O)c1ccc(Cn2cnc3c(Nc4ccc(Br)cc4F)ncnc32)cc1", "cell line": "THP-1", "effect on": "cell growth or viability", "technique": "MTT", "time": "72 h", "IC50": "0.41 µM"}
{"SMILES": "CC(C)(C)c1cc(/C=C2\\SC(N)=NC2=O)cc(C(C)(C)C)c1O", "cell line": "HepaRG", "effect on": "reactive oxygen species", "action": "inhibitor", "time": "16 h", "IC50": "0.83 µM"}
{"SMILES": "O=C(CSc1nc2ccccc2s1)N/N=C/c1ccc(OCC(=O)Nc2cccc([N+](=O)[O-])c2)cc1", "cell line": "CAPAN-1", "effect on": "cell growth or viability", "technique": "MTS", "time": "72 h", "IC50": "4.25 µM"}
{"SMILES": "O=c1cc(OCc2cc(-c3ccc(Cl)cc3Cl)no2)c2ccccc2o1", "cell line": "CAPAN-1", "effect on": "cell growth or viability", "technique": "MTS", "time": "72 h", "IC50": "80.1 µM"}
{"SMILES": "CC(C)C[C@H](NC(=O)[C@H](Cc1ccccc1)NC(=O)c1cnccn1)B(O)O", "cell line": "MP46", "effect on": "cell growth or viability", "technique": "ATP luminescence", "time": "72 h", "IC50": "0.00352 µM"}
{"SMILES": "COc1cc(C2C3=C(COC3=O)N(CCO)c3cc4c(cc32)CCC4)cc(OC)c1OC (centres unmarked)", "cell line": "SUM159", "effect on": "cell growth or viability", "technique": "ATP luminescence", "time": "48 h", "IC50": "0.24 µM"}
{"SMILES": "Cc1cc2c(C(N)=O)cccc2n1-c1nc2c(c(NCc3ccccc3)n1)CCCN2", "cell line": "SW-620", "effect on": "cell growth or viability", "time": "72 h", "IC50": "0.6 µM"}
{"SMILES": "N#Cc1ccc(-c2cc(COc3cc(=O)oc4ccccc34)on2)cc1", "cell line": "CAPAN-1", "effect on": "cell growth or viability", "technique": "MTS", "time": "72 h", "IC50": "> 100 µM"}
{"SMILES": "O=C(CSc1nc2ccccc2s1)N/N=C/c1ccc(OCC(=O)Nc2ccc(Br)cc2)cc1", "cell line": "CAPAN-1", "effect on": "cell growth or viability", "technique": "MTS", "time": "72 h", "IC50": "10.2 µM"}
{"SMILES": "O=P1(c2ccccc2)CCCCC1", "cell line": "SW-620", "effect on": "cell growth or viability", "technique": "MTT", "time": "72 h", "IC50": "> 100 µM"}
{"SMILES": "c1ccc(-c2cc(CNc3cccc4cccnc34)on2)cc1", "cell line": "CAPAN-1", "effect on": "cell growth or viability", "technique": "MTS", "time": "72 h", "IC50": "11.4 µM"}
{"SMILES": "C[C@H]1C[C@H]2[C@@H]3CCC4=CC(=O)C=C[C@]4(C)[C@H]3C(=O)C[C@]2(C)[C@@]1(O)C(=O)CO", "cell line": "HepaRG", "effect on": "reactive oxygen species", "action": "inhibitor", "time": "16 h", "IC50": "5.27 µM"}
{"SMILES": "O=C(NO)c1ccc(Cn2cnc3c(Nc4ccc(F)c(Cl)c4)ncnc32)cc1", "cell line": "THP-1", "effect on": "cell growth or viability", "technique": "MTT", "time": "72 h", "IC50": "1.61 µM"}
{"SMILES": "FC(F)(F)c1ccc(-c2cc(CNc3cccc4cccnc34)on2)cc1", "cell line": "CAPAN-1", "effect on": "cell growth or viability", "technique": "MTS", "time": "72 h", "IC50": "19.9 µM"}
{"SMILES": "O=P1(C2CCCCC2)CCCCC1", "cell line": "SW-620", "effect on": "cell growth or viability", "technique": "MTT", "time": "72 h", "IC50": "16.1 µM"}
{"SMILES": "FC(F)(F)c1cc(OCc2cc(-c3ccc(Cl)cc3Cl)no2)c2ccccc2n1", "cell line": "CAPAN-1", "effect on": "cell growth or viability", "technique": "MTS", "time": "72 h", "IC50": "> 100 µM"}
{"SMILES": "CCS(=O)(=O)Nc1ccc(Oc2ccc(F)cc2F)c(-c2cn(C)c(=O)c3[nH]ccc23)c1", "cell line": "MP46", "effect on": "cell growth or viability", "technique": "ATP luminescence", "time": "72 h", "IC50": "0.0892 µM"}
{"SMILES": "COc1ccc(Nc2ncnc3c2ncn3Cc2ccc(C(=O)NO)cc2)cc1", "cell line": "THP-1", "effect on": "cell growth or viability", "technique": "MTT", "time": "72 h", "IC50": "0.42 µM"}
{"SMILES": "COc1ccc(-c2nc(N3CCOCC3)c3sc(CN(C)c4ncc(C(=O)NO)cn4)cc3n2)cn1", "cell line": "MP46", "effect on": "cell growth or viability", "technique": "ATP luminescence", "time": "72 h", "IC50": "0.00928 µM"}
{"SMILES": "Cc1cc2c(C(=O)O)cccc2n1-c1nc2c(c(NCc3ccccc3)n1)CCCN2", "cell line": "SW-620", "effect on": "cell growth or viability", "time": "72 h", "IC50": "2.1 µM"}
